{"source": "paper PMC3513776", "about": "(Journal of molecular recognition : JMR, 2012)", "key": {"[1]": {"biological_target": "F1*S variant of human AGP (Homo sapiens, UniProt P02763)", "assay": "ITC of drug binding to the separated F1*S variant of AGP", "conditions": "30°C", "how_it_was_run": "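F1*S variant resolved from re-purified commercial human AGP on copper(II) IMAC (20 mM HEPES pH 7.4 load; 0→100% 300 mM imidazole, 1 mL/min). Degassed protein (140 μM, 20 mM HEPES pH 7.4) titrated with 5→16 mM drug in dialysate, 240 s intervals, 360 rpm, 30°C. Drug-into-buffer dilution heat subtracted. Integrated peaks vs molar ratio fitted by Marquardt for n, Ka, ΔH.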"}, "[2]": {"biological_target": "A variant of human AGP (Homo sapiens, UniProt P19652)", "assay": "ITC of drug binding to the separated A variant of AGP", "conditions": "30°C"}, "[3]": {"test_system": "A and F1*S variants of human AGP", "conditions": "cited from earlier work"}, "[4]": {"conditions": "cited from earlier work"}, "[5]": {"test_system": "human AGP", "assay": "Isothermal titration calorimetry", "assay_type": "binding", "conditions": "ITC, 30°C, heterogeneous AGP preparation"}}, "data": [{"smiles": "CN(C)CCC=C1c2ccccc2CCc2ccccc21", "note": "[amitriptyline]", "values": [{"measurement": "thermodynamic binding signature", "setting": "[1]; F1*S variant", "result": "comparable enthalpy and entropy gains"}, {"measurement": "lower binding affinity of the F1*S variant (vs A variant)", "setting": "[1]; separated variants", "result": 4, "unit": "fold"}, {"measurement": "thermodynamic binding signature", "setting": "[2]; A variant", "result": "dominant favorable entropy gain and a smaller, albeit favorable enthalpy gain"}, {"measurement": "greater affinity for the A variant compared to the F1*S variant", "setting": "[2]; separated variants", "result": 4, "unit": "fold"}, {"measurement": "difference in affinity between A and F1*S", "setting": "[3]", "result": "> 20", "unit": "fold"}, {"measurement": "pKa of the N,N-dimethylpropan-1-amine side chain", "setting": "[4]", "result": 9.2}]}, {"smiles": "CN(C)CCCN1c2ccccc2Sc2ccc(Cl)cc21", "note": "[chlorpromazine]", "values": [{"measurement": "binding energetics, A versus F1*S variant", "setting": "[2]; separated variants", "result": "comparable for both variants"}, {"measurement": "affinity for both variants", "setting": "[3]", "result": "comparable"}]}, {"smiles": "CC(C)N(CCC(C(N)=O)(c1ccccc1)c1ccccn1)C(C)C", "note": "(stereo not drawn) [disopyramide]", "values": [{"measurement": "affinity for the F1*S", "setting": "[3]", "result": "very low"}, {"measurement": "variant selectivity of binding", "setting": "[3]", "result": "selectively bind to the A variant"}]}, {"smiles": "CN(C)CC/C=C1\\c2ccccc2CSc2ccccc21", "note": "[dothepin]", "values": [{"measurement": "lower affinity for AGP compared to amitriptyline", "setting": "[5]", "result": "~ 2.5 fold"}]}, {"smiles": "CN1CCN2c3ccccc3Cc3ccccc3C2C1", "note": "(stereo not drawn) [miaserine]", "values": [{"measurement": "lower affinity for AGP compared to amitriptyline", "setting": "[5]", "result": "~ 6 fold"}]}]}
